Results collected from several papers.
Each line is one published result; the experiments were not run side by side.
Cell line: A549
Read-out: cell growth or viability

| Structure (SMILES) | technique | time | IC50 |
| --- | --- | --- | --- |
| Cc1ccc(CN2C(=O)/C(=N\NC(=O)c3cc4ccccc4[nH]3)c3ccccc32)cc1 |  |  | 640 nM |
| C=CCc1cc(OC)c2c(c1)OCO2 | SRB |  | 359000 nM |
| CCCCCCCC(=O)SCC/C=C/[C@@H]1CC(=O)NCc2nc(cs2)C2=N[C@@](C)(CS2)C(=O)N[C@@H](C(C)C)C(=O)O1 | resazurin | 48 h | 3.8 nM |
| Cc1cccc(-n2ncc(Cl)c(Cl)c2=O)c1 | resazurin | 96 h | 1400 nM |
| CC[C@@]1(OC(=O)CN)C(=O)OCc2c1cc1n(c2=O)Cc2cc3cc4c(cc3nc2-1)OCO4 | MTT |  | 29 nM |
| O=C(N/N=C1\C(=O)N(Cc2ccccc2)c2ccc(Cl)cc21)c1cc2ccccc2[nH]1 |  | 72 h | 1330 nM |
| CC[C@@]1(OC(=O)[C@@H](N)Cc2ccccc2)C(=O)OCc2c1cc1n(c2=O)Cc2cc3cc4c(cc3nc2-1)OCO4 | MTT |  | 36 nM |
| COc1ccc2c(c1)[nH]c1c(C)nccc12 | MTT | 72 h | 19400 nM |
| Nc1cc(I)c(I)cc1N |  | 72 h | 25000 nM |
| CC[C@@]1(O)C(=O)OCc2c1cc1n(c2=O)Cc2cc3cc4c(cc3nc2-1)OCO4 | MTT | 72 h | 29 nM |
| COc1ccc2c(c1)/C(=N/NC(=O)c1cc3ccccc3[nH]1)C(=O)N2Cc1ccccc1 |  |  | 640 nM |
| CC1=C(O)C(=O)C=C2C1=CC=C1[C@@]2(C)CC[C@@]2(C)[C@@H]3C[C@](C)(C(=O)O)CC[C@]3(C)CC[C@]12C | MTT | 48 h | 5340 nM |
| CC[C@@]1(OC(=O)Cc2c(C)n(C(=O)c3ccc(Cl)cc3)c3ccc(OC)cc23)C(=O)OCc2c1cc1n(c2=O)Cc2cc3cc4c(cc3nc2-1)OCO4 | MTT |  | 263 nM |
| COc1c2c(cc3c1OCO3)[C@]13C=C[C@H](OC)C[C@@H]1[N@](C2)C[C@H]3OC(=O)c1ccc2ccccc2c1 | WST-1 |  | > 10000 nM |
| CC[C@@]1(OC(=O)[C@@H](N)CCCCN)C(=O)OCc2c1cc1n(c2=O)Cc2cc3cc4c(cc3nc2-1)OCO4 | MTT |  | 88 nM |
| CSC(=NNC(=O)c1ccc(Cl)c(Cl)c1)SC | MTT | 5 days | 69000 nM |
| O=C(N/N=C1\C(=O)N(Cc2ccccc2)c2ccc(F)cc21)c1cc2ccccc2[nH]1 |  |  | 1410 nM |
| CC[C@@]1(OC(=O)C(C)c2ccc(CC(C)C)cc2)C(=O)OCc2c1cc1n(c2=O)Cc2cc3cc4c(cc3nc2-1)OCO4 (stereo partly shown) | MTT |  | > 5000 nM |
| Nc1cc(Br)c(Br)cc1N |  | 72 h | 75000 nM |
